The source made the active and inactive calls. No cut-off for these calls is given here.
How the values were obtained:
[1] = Cytotoxicity against MDCK cells after 48 hrs by MTT assay; format: cell-based, Canis lupus familiaris; conditions: dog
How it was run: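 Uninfected MDCK cells were exposed to three-fold compound dilutions in MEM for 48 h at 36°C, 5% CO2, then washed with PBS. MTT ([…] in PBS) was added for 1 h, and formazan was dissolved in DMSO.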

[2] = Antiviral activity against Influenza A virus (A/California/07/09(H1N1)) pdm09 infected in MDCK cells pretreated for 1 hr followed by viral infection incubated for 24 hrs measured after 48 hrs by hemagglutination test; format: functional, cell-based, Influenza A virus (A/California/07/2009(H1N1))
How it was run: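 MDCK cells preincubated with compound for 1 h at 36°C, each concentration in triplicate, then infected (moi 0.01) for 24 h at 36°C, 5% CO2. Supernatant virus titer was read by hemagglutination after 48 h culture in MDCK cells at 36°C.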

[3] = Selectivity index, ratio of CC50 for MDCK cells to IC50 for Influenza A virus (A/California/07/09(H1N1)) pdm09 infected in MDCK cells; format: toxicity, cell-based; conditions: dog; read-out: Ratio CC50/IC50
Influenza A virus [4] = assay: Antiviral activity against Influenza A virus (A/Puerto Rico/8/34(H1N1)) infected in MDCK cells at 500 uM after 4 to 8 hrs post infection by MTT assay; format: functional, cell-based; conditions: A/Puerto Rico/8/1934(H1N1)
How it was run: (§1)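 Time-of-addition assay in MDCK cells. Virus was adsorbed at m.o.i. 10 for 1 h at 4°C, unbound virions were washed off with MEM, and cells were incubated for 8 h at 36°C, 5% CO2 (start = 0 h). Compound at 500 µM final in MEM was present during set windows between −2 and 8 hpi, then washed out. Titer after 8 h was read as TCID50 by MTT assay.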

Influenza A virus [5] = assay: Antiviral activity against Influenza A virus (A/Puerto Rico/8/34(H1N1)) infected in MDCK cells at 500 uM at 1 to 2 hrs post infection by MTT assay; format: functional, cell-based; conditions: A/Puerto Rico/8/1934(H1N1); how it was run: as §1

SMILES: CC(N)C12CC3CC(CC(C3)C1)C2 (stereo unspecified) [RIMANTADINE]
- CC50 at 48 h [1]: 363 µM
- IC50 [2]: 41 µM
- selectivity ratio [3]: 9

SMILES: CC1(C)[C@H]2CC=C(CCOc3ccc4c5c(c(=O)oc4c3)CCC5)[C@@H]1C2
- CC50 at 48 h [1]: > 857 µM
- IC50 [2]: 21 µM
- selectivity ratio [3]: 41

SMILES: Cc1cc(=O)oc2cc(OCC3=CC[C@H]4C[C@@H]3C4(C)C)ccc12
- CC50 at 48 h [1]: 30 µM
- IC50 [2]: 4 µM
- selectivity ratio [3]: 9

SMILES: CC1(C)[C@H]2CC=C(CCOc3ccc4c5c(c(=O)oc4c3)CCCC5)[C@@H]1C2
- CC50 at 48 h [1]: 18 µM
- IC50 [2]: 3 µM
- selectivity ratio [3]: 6

SMILES: CC1(C)[C@H]2CC=C(COc3ccc4ccc(=O)oc4c3)[C@@H]1C2
- CC50 at 48 h [1]: 310 µM
- IC50 [2]: > 101 µM
- selectivity ratio [3]: < 3

SMILES: CC1(C)[C@H]2CC=C(COc3ccc4c5c(c(=O)oc4c3)CCC5)[C@@H]1C2
- Activity (Influenza A virus [4]): inactive
- CC50 at 48 h [1]: 982 µM
- IC50 [2]: 36 µM
- Activity (Influenza A virus [5]): Active
- selectivity ratio [3]: 28

SMILES: CC(C)=CCC/C(C)=C/COc1ccc2c(C)cc(=O)oc2c1
- CC50 at 48 h [1]: 28 µM
- IC50 [2]: > 10 µM
- selectivity ratio [3]: < 3

SMILES: CC1(C)[C@@H]2CC=C(COc3ccc4c5c(c(=O)oc4c3)CCCC5)[C@H]1C2
- CC50 at 48 h [1]: 415 µM
- IC50 [2]: 149 µM
- selectivity ratio [3]: 3

SMILES: COc1cccc(COc2ccc3c4c(c(=O)oc3c2)CCCC4)c1
- CC50 at 48 h [1]: > 982 µM
- IC50 [2]: > 982 µM

SMILES: COc1cccc(COc2ccc3ccc(=O)oc3c2)c1
- CC50 at 48 h [1]: > 1170 µM
- IC50 [2]: > 1170 µM

SMILES: CC1(C)[C@H]2CC=C(CCOc3ccc4ccc(=O)oc4c3)[C@@H]1C2
- CC50 at 48 h [1]: 10 µM
- IC50 [2]: 0.5 µM
- selectivity ratio [3]: 20

SMILES: CC(C)=CCC/C(C)=C/COc1ccc2c3c(c(=O)oc2c1)CCC3
- CC50 at 48 h [1]: > 888 µM
- IC50 [2]: > 888 µM

SMILES: Cc1cc(=O)oc2cc(OCC3=CC[C@@H]4C[C@H]3C4(C)C)ccc12
- CC50 at 48 h [1]: 130 µM
- IC50 [2]: 10 µM
- selectivity ratio [3]: 13

SMILES: CC(C)=CCC/C(C)=C/COc1ccc2ccc(=O)oc2c1
- CC50 at 48 h [1]: 7 µM
- IC50 [2]: 7 µM
- selectivity ratio [3]: 1

SMILES: CC1(C)[C@@H]2CC=C(COc3ccc4c5c(c(=O)oc4c3)CCC5)[C@H]1C2
- CC50 at 48 h [1]: 133 µM
- IC50 [2]: 33 µM
- selectivity ratio [3]: 4

SMILES: CC(C)=CCC/C(C)=C/COc1ccc2c3c(c(=O)oc2c1)CCCC3
- CC50 at 48 h [1]: 100 µM
- IC50 [2]: > 85 µM
- selectivity ratio [3]: 1

SMILES: COc1cccc(COc2ccc3c(C)cc(=O)oc3c2)c1
- CC50 at 48 h [1]: > 1120 µM
- IC50 [2]: 1010 µM
- selectivity ratio [3]: > 1

SMILES: CC1(C)[C@H]2CC=C(COc3ccc4c5c(c(=O)oc4c3)CCCC5)[C@@H]1C2
- CC50 at 48 h [1]: 857 µM
- IC50 [2]: 64 µM
- selectivity ratio [3]: 13

SMILES: CC1(C)[C@@H]2CC=C(COc3ccc4ccc(=O)oc4c3)[C@H]1C2
- CC50 at 48 h [1]: 7 µM
- IC50 [2]: > 10 µM
- selectivity ratio [3]: 1

Reference: ChEMBL document CHEMBL4020774, “Anti-influenza activity of monoterpene-containing substituted coumarins” (Bioorg Med Chem Lett, 2017)
